In the library only some 2.1% were active in any assay of this set; here they are far more common.
CRFBP-R2 block = antagonists of CRF-BP/CRF-R2 complex, primary screen, cell-based, HEK293, calcium dye fluorescence, uHTS. hit rate 0.59% among 350,000. inhibition, % at 11.8 µM. CRF-induced calcium fluorescence. AID 588475, 2011;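 active = inhibition of the ligand-induced calcium signal above about 50% at the single tested concentration, limit read from the data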
CRFBP-R2 agonist = agonists of CRF-BP/CRF-R2 complex, primary screen, cell-based, HEK293, calcium dye fluorescence, uHTS; AID 588473, 2011; hit rate 0.46% among 350,000; calcium dye fluorescence (FLIPR); percent of saturating CRF peptide response; activation, % at 13.2 µM; CRF-binding protein / CRF receptor 2 complex (human);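 active = activation of at least 50%, plus an integration ratio under a set limit after plate pattern correction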;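 note: plate controls were neutral control wells without compound for no effect and CRF at EC100 for full effect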
beta cell repl = inducers of MIN6 beta-cell proliferation, primary screen, ATP luminescence, uHTS; MIN6 cells proliferation, ATPlite luminescence, 48 h; cells starved in 0.2% serum; 100% = growth in 10% serum; proliferation, % at 10 µM; hit rate 0.29% among 330,000; AID 2380, 2010;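 active = compounds whose signal lies at least 3.5 SD above the mean of all wells on their plate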;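 note: 0% = DMSO-treated cells in low-serum medium and 100% = 10% serum control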
H9c2 protect = cardioprotection against H2O2-induced cell death, primary screen, uHTS, H9c2 cells, ATPLite luminescence | H9c2 cardiomyocytes, H2O2 injury protection, 2 h | protection from H2O2 cell death, % at 20 µM | hit rate 0.63% among 360,000 | AID 588492, 2011;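 active = compounds giving at least 50% protection of heart cells from peroxide-induced death in the single-dose screen, raw or plate-pattern-corrected value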;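 note: 0% = DMSO wells with peroxide and 100% = DMSO wells without peroxide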
iPSC survival up = enhancers of single-cell hiPSC survival, primary screen, ATPlite luminescence | hit rate 0.044% among 360,000 | 100% = ROCK inhibitor wells, 0% = DMSO | AID 602274, 2012 | survival enhancement, % at 20 µM; in the data active = survival enhancement above about 18%;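 note: cells exposed to compounds for 16 hours before the ATP read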
UCH37 DUB inh = inhibitors of human UCH37 deubiquitinase, primary screen, biochemical, Ub-AMC cleavage, fluorescence | inhibition, % (test concentration not listed) | AID 588478, 2011 | hit rate 0.33% among 330,000 | purified proteasome/UCH37 | Ubiquitin carboxyl-terminal hydrolase isozyme L5 (Homo sapiens), Q9Y5K5;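 active = mean inhibition over replicate wells above about 20%, limit read from the data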;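 note: 0% = compound-free wells with enzyme and 100% = wells lacking proteasome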
Target sequence (Q9Y5K5 whole entry, looked up): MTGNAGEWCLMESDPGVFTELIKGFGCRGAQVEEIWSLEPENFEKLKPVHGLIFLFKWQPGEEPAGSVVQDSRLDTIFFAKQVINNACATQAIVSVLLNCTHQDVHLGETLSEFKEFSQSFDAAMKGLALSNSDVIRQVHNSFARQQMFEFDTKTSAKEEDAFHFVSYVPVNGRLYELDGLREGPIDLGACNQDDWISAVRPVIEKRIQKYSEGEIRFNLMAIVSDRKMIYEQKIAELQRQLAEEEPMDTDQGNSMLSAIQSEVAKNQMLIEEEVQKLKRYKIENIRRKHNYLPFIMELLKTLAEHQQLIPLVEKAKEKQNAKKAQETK
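Signal – fluorescence, ex 355 nm, em 460 nm · System – Proteasome-bound UCH37 · Input – 0.15 nM proteasome as dispensed · Timing – 30 min preincubation with enzyme, 25 min cleavage at room temperature · Read-out basis – percent inhibition of cleavage signal versus uninhibited and no-proteasome wells · Medium – Tris-HCl pH 7.4 with ATP-MgCl2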
An asterisk follows results filed as active; / = no result given.

SMILES | CRFBP-R2 block | CRFBP-R2 agonist | beta cell repl | H9c2 protect | iPSC survival up | UCH37 DUB inh
O=C(c1ccc([N+](=O)[O-])cc1)N(Cc1ccccc1)Cc1ccccc1 | 67.6* | 5.0 | / | 1.0 | -1.1 | 4.7
O=c1[nH]c(CN2CCN(C/C=C/c3ccccc3)CC2)nc2cc(Cl)ccc12 | -20.2 | 0.8 | -2.6 | 7.5 | -2.2 | 0.4
O=C(NN=Cc1ccc[nH]1)c1cccc([N+](=O)[O-])c1 | / | / | / | / | / | 7.3
Cc1ccc(C(=O)CC(=O)COc2ccc(Cl)cc2C)cc1 | -4.1 | -2.2 | -1.3 | 64.1* | -1.7 | 1.8
COc1ccc(/C=C/C(=O)Oc2cccc(C=NNC(=O)c3cccc(F)c3)c2)cc1 | / | / | / | / | / | 1.4
COc1ccc([N+](=O)[O-])cc1NCc1ccccc1C | 47.6 | 1.4 | -3.7 | -10.0 | 0.5 | 4.2
O=C1c2ccccc2NC(c2cccs2)N1O (stereo not drawn) | 8.0 | -1.3 | 4.3 | 17.3 | -0.2 | 4.6
COc1ccc(C=NNC(=O)c2ccc(COc3ccccc3Cl)o2)c(OC)c1C | / | / | / | / | / | -4.5
COc1ccc(C(=O)O/N=C(/c2ccccc2)c2ccncc2)cc1OC | 0.9 | -1.4 | 3.1 | 58.8* | 0.0 | /
Cc1cc([N+](=O)[O-])ccc1NCc1ccc2c(c1)OCCO2 | 53.0* | -2.5 | 0.6 | -6.6 | 0.1 | 3.3
COCCCNC(=S)NN=Cc1ccc(O)cc1O | / | / | / | / | / | 1.4
O=C(c1ccccc1)c1ccc(C(=O)N2CCCC(C(F)(F)F)C2)cc1 (stereo not drawn) | -16.6 | -0.9 | -0.8 | -4.5 | 0.3 | 2.7
CC(C)Oc1ccc(/C=N/NC(=O)C(CSCc2ccccc2)NC(=O)c2ccc([N+](=O)[O-])cc2)cc1 (stereo not drawn) | -46.3 | 104.1* | -0.4 | 2.4 | 3.6 | /
Cc1ccccc1NC(=O)Cc1nc(COC(=O)c2cc([N+](=O)[O-])ccc2NCCO)cs1 | 60.6* | 2.0 | 1.1 | 7.2 | -0.2 | 6.7
CN1c2ccsc2C(=NNC(=O)c2c(F)cccc2F)CS1(=O)=O | / | / | / | / | / | 14.1
CN(C)CCCOC(=O)C1c2ccccc2Oc2ccccc21 | 9.3 | -3.2 | -0.7 | 5.0 | -2.5 | -0.4
Cc1ccc(N/C(=C\C(=O)c2ccccc2)C(=O)O)cc1 | 11.6 | -0.3 | 7.1* | 6.9 | -0.6 | 16.8
O=C1c2ccccc2NC(c2ccccc2O)N1O (stereo not drawn) | -16.7 | 1.5 | -0.5 | 52.5* | -0.5 | -4.7
COc1cccc2cc(-c3nnc(SCC(=O)Nc4nc(C)cs4)n3C)oc12 | -12.4 | -2.4 | -2.3 | 68.6* | 7.6 | -0.4
CCOC(=O)C1CCN(C(=O)c2ccccc2NC(=O)c2ccc(Br)cc2)CC1 | -18.9 | 0.1 | -1.3 | 0.5 | -2.8 | 4.7
Nc1nnnn1N=C/C=C/c1ccccc1 | / | / | / | / | / | 4.5
COc1cc2c(cc1OC)/C(=C/C(=O)c1ccc(OC)c([N+](=O)[O-])c1)NCC2 | 56.9* | -0.1 | 7.1 | 11.5 | 0.2 | 4.1
CCN(Cc1ccccc1)C(=O)c1cc(S(=O)(=O)N2CCOCC2)ccc1N1CCCC1 | -5.1 | -2.9 | -1.7 | 0.5 | -0.2 | 1.9
C=CCN1C(=O)c2cccc3c(Br)ccc(c23)C1=O | 6.1 | 2.9 | 0.8 | 1.3 | -1.9 | 0.4
Cc1ccc2occ(C(c3nnnn3C3CCCC3)N3CCN(C(=O)c4ccco4)CC3)c(=O)c2c1 (stereo not drawn) | -53.5 | 33.0 | -2.1 | 51.7* | -2.7 | 1.4
SMILES | CRFBP-R2 block | CRFBP-R2 agonist | beta cell repl | H9c2 protect | iPSC survival up | UCH37 DUB inh
Cc1sc2ncnc(OCC(=O)NC(C)C)c2c1C | 89.6* | 10.1 | -1.3 | 1.4 | 1.1 | 0.5
COc1ccc(N=Cc2c(O)n(-c3cccc(C)n3)c(=O)c3ccccc23)c(OC)c1 | -48.5 | 72.5* | -2.0 | 18.9 | -0.4 | -1.6
COc1ccc(C=NNC(=O)c2nc(Cl)c(Cl)c(N)c2Cl)cc1COc1ccc(F)cc1F | / | / | / | / | / | -231.0
COc1ccc2sc(-c3ccc(S(C)(=O)=O)cc3)c(C(=O)NCCc3c[nH]c4ccccc34)c2c1 | 63.5* | -1.0 | 0.4 | 26.9 | -1.7 | -5.8
O=C(NN=Cc1cc([N+](=O)[O-])ccc1O)c1c[nH]c2ccccc12 | / | / | / | / | / | 4.7
CCCn1c(=O)c(C(=O)NNC(=O)c2ccccc2Cl)c(O)c2ccccc21 | 3.6 | 66.3* | 0.0 | -5.5 | 0.1 | -6.8
CCCn1nc(C(=O)Nc2nc3ccccc3[nH]2)c2ccccc2c1=O | 0.9 | -2.1 | 2.1 | 19.5 | 0.2 | 6.2
O=c1oc(CCO)cc2ccc(Br)cc12 | 66.2* | -0.5 | -1.7 | 9.8 | -0.3 | 0.3
Cc1ccccc1-n1c(CSC(=N)N)nc2ccccc2c1=O | 51.9* | 0.3 | -1.6 | -3.0 | 13.3 | 1.6
O=c1c(O)c(-c2ccccc2)oc2cc(O)ccc12 | / | / | / | 78.7* | -2.0 | /
O=C(CCc1nc2ccccc2c(=O)[nH]1)Nc1ccc(F)cc1 | 14.2 | -0.6 | 0.0 | 62.1* | 0.8 | 1.9
COc1cc(C=NN(C)S(=O)(=O)c2ccc(C)cc2)cc([N+](=O)[O-])c1O | / | / | / | / | / | 10.2
COc1ccc(C2=CC(c3ccc(Cl)cc3)n3cnnc3N2)cc1OC (stereo not drawn) | -49.3 | 79.6* | -2.2 | 9.7 | 2.0 | -43.5
O=C(Nc1cccc(Cl)c1)c1cc(N=Nc2ccc([N+](=O)[O-])cc2Cl)ccc1O | 69.1* | 30.7 | -5.0 | -20.9 | -0.9 | 17.1
CCCCNC(=O)c1sc(=S)n2c1[nH]c(=O)c1ccccc12 | 55.0* | 50.3* | -6.0 | -34.2 | -1.6 | 6.3
O=C(CSc1nc2ccccc2o1)NN=Cc1ccccc1C(=O)O | / | / | / | / | / | 3.6
Cc1cccc(C=NNC(=O)Cc2ccc(Cl)cc2)c1O | / | / | / | / | / | 1.2
COc1ccc(NCc2n[nH]c(=O)c3ccccc23)cc1 | 0.2 | 0.3 | 0.0 | 76.0* | -2.0 | 3.4
Cc1ccc(NC(=O)c2nc[nH]c2C(=O)NCCCCNC(=O)c2[nH]cnc2C(=O)Nc2ccc(C)cc2)cc1 | -13.1 | 0.4 | -5.6 | 32.9 | -0.5 | -2.7
CC1=NN(/C(=N/c2nnc(C)s2)Nc2ccc(C(C)(C)C)cc2)[C@H](c2ccc(C)cc2)S1 | / | / | / | / | / | 6.0
COC(=O)C1CSc2[nH]c(=O)sc2C1c1ccc(O)c(OC)c1 (stereo not drawn) | 77.3* | -0.6 | 4.3 | 8.8 | 1.8 | 3.1
COc1ccc(Cc2nc(-c3ccc(Cl)cc3)no2)cc1 | 50.5* | -1.2 | -0.5 | -6.3 | -2.6 | 1.6
COc1cccc(CNc2ccc([N+](=O)[O-])cc2C)c1 | 58.3* | -2.5 | 1.3 | -19.3 | 1.0 | 4.1
COc1ccc(C2c3c(-c4ccccc4O)n[nH]c3C(=O)N2Cc2ccco2)cc1 (stereo not drawn) | 135.8* | -3.3 | -5.8 | 0.1 | 1.8 | 4.9
COc1cc(/C=C2\CC/C(=C\c3ccc(OCCO)c(OC)c3)C2=O)ccc1OCCO | -483.2 | 447.7 | -5.4 | 81.2* | -1.6 | 5.3

Bioassay records: PubChem, several laboratories
